Activity calls are given as the source filed them.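 The calls were made as follows, unless noted: active = duplicate-averaged activation above buffer control mean plus 5 SD of those controls; inactive = the rest.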

The record followed here is PubChem BioAssay.

Test [1] is described as follows: nonspecific flux increase, KCNQ1-free cells – parental CHO cells, counter-screen for KCNQ1 potentiator project (AID 493006).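 As to activation: fluorescence ratio of max minus min over baseline after K+ and Tl+ depolarization.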 The following applies: parental CHO-K1 cells, FluxOR thallium flux, at 10 µM; stronger effect = higher value. A digest of the protocol: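 Material: untransfected host CHO-K1 cells with FluxOR thallium dye. Timing: overnight 37 °C plating, 90 min RT dye, 20 min compound. Detection: kinetic FluxOR fluorescence, 10 s baseline, 110 s after stimulus. Read-out basis: max-minus-min fluorescence over baseline, percent of buffer-to-R-L3 span. Replicates: duplicate wells per compound, percent values averaged.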
Background: A counterscreen serves to expose hits that act by an unwanted route or on another target.

Test [2] concerns the target Potassium voltage-gated channel subfamily KQT member 1 (Homo sapiens) (UniProt P51787). Briefly: enhancement of KCNQ1 channel thallium flux – FluxOR thallium flux, CHO cells, duplicates, confirmation (AID 493007;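 active = potentiation averaged over duplicate wells exceeding buffer-only control mean by more than 3 SD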;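 as to outcome: cells depolarized by a potassium plus thallium sulfate stimulus after compound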). As to conditions: KCNQ1 cell line, FluxOR thallium flux fluorescence, at 10 µM; stronger effect = higher value, % of reference activator effect, buffer zero. Put shortly:
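Test system – KCNQ1-expressing CHO cell line · Incubation – FluxOR dye loading 90 min, compound exposure 20 min, room temperature · Detection – FluxOR Tl+ flux fluorescence, 10 s baseline plus 110 s recording · Controls – buffer-only wells as 0% and R-L3 activator as 100%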

Test [3] addresses Potassium voltage-gated channel subfamily KQT member 2 (Rattus norvegicus) (UniProt O88943). As to the kind of experiment: KCNQ2 thallium flux enhancement – KCNQ2-CHO-K1 cells, selectivity assay for KCNQ1 potentiator project (AID 493009;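 active = mean duplicate potentiation above the buffer control mean plus 5 SD of buffer wells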;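 also: assay conditions were tuned for KCNQ1 rather than KCNQ2 modulators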). The following applies: FluxOR thallium flux fluorescence, at 10 µM; stronger effect = higher value, scaled: buffer 0, activator control 100.
The target in test [4] is Potassium voltage-gated channel subfamily KQT member 1 (Homo sapiens) (UniProt P51787). As to the kind of experiment: KCNQ1 activators by electrophysiology – IonWorks patch clamp, KCNQ1-CHO cells, orthogonal assay for KCNQ1 potentiator project, confirmation (AID 493184;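 active = current rise at least 3 SD above the untreated control mean in each of two repeat wells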). The following applies: automated patch clamp current, at 10 µM; stronger effect = higher value. Put shortly:
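Read-out: Percent current increase versus pre-compound level | Assay system: CHO cells carrying KCNQ1 | Measured by: Automated perforated-patch electrophysiology | Medium: External bath solution at pH 7.4 | Dosing: One dose, 10 µM final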

Chain of Potassium voltage-gated channel subfamily KQT member 2 (Rattus norvegicus) (O88943 whole entry, looked up): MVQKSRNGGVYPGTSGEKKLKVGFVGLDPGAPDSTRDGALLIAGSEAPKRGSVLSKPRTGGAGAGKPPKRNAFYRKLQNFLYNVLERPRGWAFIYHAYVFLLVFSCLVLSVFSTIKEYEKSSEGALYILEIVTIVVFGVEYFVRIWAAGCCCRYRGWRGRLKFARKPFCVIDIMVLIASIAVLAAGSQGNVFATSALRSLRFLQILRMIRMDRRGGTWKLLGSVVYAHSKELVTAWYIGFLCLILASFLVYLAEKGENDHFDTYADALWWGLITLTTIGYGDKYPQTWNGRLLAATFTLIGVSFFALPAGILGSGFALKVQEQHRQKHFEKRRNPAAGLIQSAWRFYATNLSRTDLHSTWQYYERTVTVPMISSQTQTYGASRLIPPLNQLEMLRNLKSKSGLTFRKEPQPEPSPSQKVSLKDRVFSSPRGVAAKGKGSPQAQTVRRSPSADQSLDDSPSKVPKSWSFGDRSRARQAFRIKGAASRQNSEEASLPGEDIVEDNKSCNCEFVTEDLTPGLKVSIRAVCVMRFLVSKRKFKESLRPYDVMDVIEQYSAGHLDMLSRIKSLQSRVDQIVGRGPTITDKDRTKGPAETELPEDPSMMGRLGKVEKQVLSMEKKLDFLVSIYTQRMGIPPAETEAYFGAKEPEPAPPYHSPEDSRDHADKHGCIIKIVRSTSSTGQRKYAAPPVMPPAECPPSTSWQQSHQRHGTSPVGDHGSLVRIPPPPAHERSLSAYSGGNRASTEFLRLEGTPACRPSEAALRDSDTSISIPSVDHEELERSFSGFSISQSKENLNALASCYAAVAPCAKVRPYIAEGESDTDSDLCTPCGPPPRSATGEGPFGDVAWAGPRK
Chain of Potassium voltage-gated channel subfamily KQT member 1 (Homo sapiens) (P51787 whole entry, looked up): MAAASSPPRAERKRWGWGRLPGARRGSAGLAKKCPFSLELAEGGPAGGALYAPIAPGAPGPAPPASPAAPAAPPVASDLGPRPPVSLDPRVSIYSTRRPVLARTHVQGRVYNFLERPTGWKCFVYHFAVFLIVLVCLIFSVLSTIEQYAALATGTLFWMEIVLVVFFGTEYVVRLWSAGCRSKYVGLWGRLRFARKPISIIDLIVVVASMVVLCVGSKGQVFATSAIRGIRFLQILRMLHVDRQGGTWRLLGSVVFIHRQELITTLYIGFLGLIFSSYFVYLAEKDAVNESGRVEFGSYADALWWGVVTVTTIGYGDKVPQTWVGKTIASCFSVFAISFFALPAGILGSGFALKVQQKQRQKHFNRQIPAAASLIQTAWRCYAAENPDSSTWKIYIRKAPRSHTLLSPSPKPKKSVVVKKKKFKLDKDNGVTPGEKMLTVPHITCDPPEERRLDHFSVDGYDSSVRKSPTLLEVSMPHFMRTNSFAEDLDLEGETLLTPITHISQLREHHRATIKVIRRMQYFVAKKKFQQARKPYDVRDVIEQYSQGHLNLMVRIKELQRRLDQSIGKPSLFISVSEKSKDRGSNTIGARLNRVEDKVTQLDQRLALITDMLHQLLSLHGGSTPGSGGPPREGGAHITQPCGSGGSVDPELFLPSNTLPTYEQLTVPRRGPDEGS

With `O=C(/C=C/c1ccccc1Cl)c1ccccc(=O)c1O`, the activation in test [1] was 214% (active). Further, the figures for the potentiation in test [2] and in test [3] were 134% (active) and 374% (active), respectively. Moreover, the outcome in test [4] was inactive.
On to `Cc1[nH][nH]c(=O)c1C(c1ccc(-c2ccc(F)cc2)o1)c1c(C)[nH][nH]c1=O`, for which the result in test [1], in test [2], in test [3] and in test [4] was inactive.
In the case of `O=C(CNC(=O)c1sc2ccccc2c1Cl)OCc1ccccc1`, the outcome in test [1], in test [2], in test [3] and in test [4] was inactive.
For the compound `Cc1cc(/C=C2\C(=N)N3N=C(C(C)C)SC3=NC2=O)c(C)n1Cc1ccccc1`, the result in test [1], in test [2], in test [3] and in test [4] was inactive.
As for `COc1cc(C2C(C#N)=C(N)Oc3cc(O)ccc32)cc2c1OCO2` (stereo not given), the result in test [1], in test [2], in test [3] and in test [4] was inactive.
For the compound `Cc1ccc(Cc2c[nH]c(=S)s2)cc1`, in test [1], the activation was 348% (active). Moreover, the potentiation in test [2] was 126% (active); in test [3] it was 343% (active). Moreover, in test [4], the outcome was inactive.
Turning to `CCCN(CCC)C(=S)NC(=O)c1ccc(-c2ccccc2)cc1`, the activation in test [1] is 436% (active). The results for the potentiation in test [2] and in test [3] were 248% (active) and 556% (active), respectively. In addition, the result in test [4] was inactive.
On to `CCNc1nc(NCC)n2c(SCC(=O)Nc3ccc(F)cc3)nnc2n1`, for which the result in test [1], in test [2], in test [3] and in test [4] was inactive.
Regarding `CCCCN1C=CC(=C2C(=O)c3ccccc3C2=O)C=C1`, the outcome in test [1], in test [2], in test [3] and in test [4] was inactive.
`CCCc1cc2c(-c3ccccc3)cc(=O)oc2cc1OCc1ccc(C(=O)O)o1`: the activation in test [1] is 193% (active). For the same compound, the potentiation in test [2] is 73% (active); in test [3], 222% (active). In test [4], the result was inactive.
`CC1(N2CCCCC2)CC2(O)C(=[N+]1[O-])CCC/C2=N\O` (stereo not given): the result in test [1], in test [2], in test [3] and in test [4] was inactive.
Regarding `CC1(c2ccc(OC(F)F)cc2)NC(=O)N(CC(=O)Nc2ccc(OC(F)F)cc2)C1=O` (stereo not given), the outcome in test [1], in test [2], in test [3] and in test [4] was inactive.
For `O=Cc1ccccc1OCCCOc1cccc2cccnc12`, the result in test [1], in test [2], in test [3] and in test [4] was inactive.
Consider `COc1ccc(Cl)cc1NC(=O)CNc1ccc(F)cc1C`, for which the outcome in test [1], in test [2], in test [3] and in test [4] was inactive.
Take `N=c1sccn1CC(=O)Nc1cc(Cl)ccc1Oc1ccccc1`: the result in test [1], in test [2], in test [3] and in test [4] was inactive.
For the compound `O=C1CCC(c2ccc(-n3ccnc3)cc2)=NN1`, the outcome in test [1], in test [2], in test [3] and in test [4] was inactive.
Turning to `COC(=O)c1sc(NC(=S)NC(=O)c2ccccc2F)nc1C`, the outcome in test [1], in test [2], in test [3] and in test [4] was inactive.
In the case of `C/C(=N/NC(=O)c1cc(C2CC2)[nH]n1)c1cccs1`, the activation in test [1] was 150% (active). Also, the potentiation in test [2] was 31.5% (active). Besides, the result in test [3] and in test [4] was inactive.
Take `CCN(CC)CCn1c(=S)[nH]c2cc(C(=O)NCc3ccc(C)cc3)ccc2c1=O`: the result in test [1], in test [2], in test [3] and in test [4] was inactive.
With `COc1cccc(OCC(=O)NNC(=O)C(=O)Nc2ccc(OC)cc2OC)c1`, the activation in test [1] was 172% (active). Moreover, the figures for the potentiation in test [2] and in test [3] were 55.5% (active) and 222% (active), respectively. The outcome in test [4] was inactive.
For the compound `O=C(COc1ccc(C(=S)N2CCC(Cc3ccccc3)CC2)cc1)N1CCOCC1`, the result in test [1], in test [2], in test [3] and in test [4] was inactive.
With `O=c1c(-c2ccccc2)[n+]([O-])c2ccccc2n1O`, the outcome in test [1], in test [2], in test [3] and in test [4] was inactive.
On to `S=C(Nc1ccc(Br)cc1)N1CCn2cccc2C1c1cccnc1` (stereo not given), for which the result in test [1], in test [2], in test [3] and in test [4] was inactive.
As for `CC1CN(C(=S)NC(=O)c2ccc(Cl)cc2)CC(C)O1` (stereo not given), in test [1], the activation is 144% (active). In addition, the potentiation was 24% (active) in test [2] and 152% (active) in test [3]. The result in test [4] was inactive.
Regarding `Cc1ccc(Cc2cnc(N3C(=N)SC(c4ccccc4)C3=O)s2)cc1` (stereo not given), the outcome in test [1], in test [2], in test [3] and in test [4] was inactive.
Take `O=c1[nH]c(Nc2ccccc2)cc2cc(Br)ccc12`: the result in test [1], in test [2], in test [3] and in test [4] was inactive.
Regarding `COc1ccc(NC(=S)NC(=O)c2ccccc2Cl)cc1`, the result in test [1], in test [2], in test [3] and in test [4] was inactive.
Consider `CSC(=S)N/N=C/c1ccccc1`, for which the activation in test [1] was 245% (active). For the same compound, the potentiation in test [2] was 48.5% (active); in test [3], 226% (active). For the same compound, the result in test [4] was inactive.
As to `Cc1ccc(C)c(/C=C/C(=O)c2ccccc(=O)c2O)c1`, the activation in test [1] is 194% (active). For the same compound, the potentiation in test [2] is 118% (active); in test [3], 333% (active). Also, the result in test [4] was inactive.
In the case of `CCCOc1ccc(-c2c(=O)n(O)c3ccccc3[n+]2[O-])cc1`, in test [1], the activation is 237% (active). Further, the result in test [2] and in test [4] was inactive. Besides, the potentiation in test [3] was 243% (active).
